The values that follow come from ChEMBL document CHEMBL3352164, “Discovery of N-(2,4-di-tert-butyl-5-hydroxyphenyl)-4-oxo-1,4-dihydroquinoline-3-carboxamide (VX-770, ivacaftor), a potent and orally bioavailable CFTR potentiator” (J Med Chem, 2014).

A word on the EC50: it is the midpoint of the concentration-response curve. In general, clearance refers to a measure of how efficiently the substance is removed, as volume per time. A low value points to inefficient removal. In general, half-life refers to how long it takes for the measured level to halve. Higher therefore signals slow loss. As a reminder, the AUC(0-inf) is total exposure, with the tail of the curve extrapolated. Read a low AUC(0-inf) as less exposure.

Data set [1] has as its system Cystic fibrosis transmembrane conductance regulator (Homo sapiens), P13569 [F508del]. Put plainly: Potentiation of human CFTR F508del mutant expressed in mouse NIH-3T3 cells at 30 uM after 30 mins by fluorescent voltage sensing optical assay relative to VRT-532. The format is cell-based. The following applies: NIH3T3. In a few lines: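 Same F508del-CFTR NIH-3T3 membrane-potential assay: 27 °C correction for 16–24 h, dye plus compound for 30 min at room temperature, then forskolin in Cl−-free bath. Compounds below 50% activity at 30 μM were not titrated. Their response at 30 μM is given as % of VRT-532.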

For data set [2], the target named is Cystic fibrosis transmembrane conductance regulator (Homo sapiens, UniProt P13569, F508DEL). Put plainly: Potentiation of human CFTR F508del mutant expressed in mouse NIH-3T3 cells after 30 mins by fluorescent voltage sensing optical assay. The format is cell-based, NIH3T3. In a few lines: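 NIH-3T3 fibroblasts stably expressing human F508del-CFTR were held 16–24 h at 27 °C to correct misfolding. Cells were washed in NaCl/HEPES bath, pH 7.4, then loaded with voltage-sensing dyes plus compound for 30 min at room temperature. Cl−-free bath with forskolin was added once, and membrane potential change was read by fluorescence. EC50 is mean ± SD of at least three determinations.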
Sequence of Cystic fibrosis transmembrane conductance regulator (P13569 as listed by the source): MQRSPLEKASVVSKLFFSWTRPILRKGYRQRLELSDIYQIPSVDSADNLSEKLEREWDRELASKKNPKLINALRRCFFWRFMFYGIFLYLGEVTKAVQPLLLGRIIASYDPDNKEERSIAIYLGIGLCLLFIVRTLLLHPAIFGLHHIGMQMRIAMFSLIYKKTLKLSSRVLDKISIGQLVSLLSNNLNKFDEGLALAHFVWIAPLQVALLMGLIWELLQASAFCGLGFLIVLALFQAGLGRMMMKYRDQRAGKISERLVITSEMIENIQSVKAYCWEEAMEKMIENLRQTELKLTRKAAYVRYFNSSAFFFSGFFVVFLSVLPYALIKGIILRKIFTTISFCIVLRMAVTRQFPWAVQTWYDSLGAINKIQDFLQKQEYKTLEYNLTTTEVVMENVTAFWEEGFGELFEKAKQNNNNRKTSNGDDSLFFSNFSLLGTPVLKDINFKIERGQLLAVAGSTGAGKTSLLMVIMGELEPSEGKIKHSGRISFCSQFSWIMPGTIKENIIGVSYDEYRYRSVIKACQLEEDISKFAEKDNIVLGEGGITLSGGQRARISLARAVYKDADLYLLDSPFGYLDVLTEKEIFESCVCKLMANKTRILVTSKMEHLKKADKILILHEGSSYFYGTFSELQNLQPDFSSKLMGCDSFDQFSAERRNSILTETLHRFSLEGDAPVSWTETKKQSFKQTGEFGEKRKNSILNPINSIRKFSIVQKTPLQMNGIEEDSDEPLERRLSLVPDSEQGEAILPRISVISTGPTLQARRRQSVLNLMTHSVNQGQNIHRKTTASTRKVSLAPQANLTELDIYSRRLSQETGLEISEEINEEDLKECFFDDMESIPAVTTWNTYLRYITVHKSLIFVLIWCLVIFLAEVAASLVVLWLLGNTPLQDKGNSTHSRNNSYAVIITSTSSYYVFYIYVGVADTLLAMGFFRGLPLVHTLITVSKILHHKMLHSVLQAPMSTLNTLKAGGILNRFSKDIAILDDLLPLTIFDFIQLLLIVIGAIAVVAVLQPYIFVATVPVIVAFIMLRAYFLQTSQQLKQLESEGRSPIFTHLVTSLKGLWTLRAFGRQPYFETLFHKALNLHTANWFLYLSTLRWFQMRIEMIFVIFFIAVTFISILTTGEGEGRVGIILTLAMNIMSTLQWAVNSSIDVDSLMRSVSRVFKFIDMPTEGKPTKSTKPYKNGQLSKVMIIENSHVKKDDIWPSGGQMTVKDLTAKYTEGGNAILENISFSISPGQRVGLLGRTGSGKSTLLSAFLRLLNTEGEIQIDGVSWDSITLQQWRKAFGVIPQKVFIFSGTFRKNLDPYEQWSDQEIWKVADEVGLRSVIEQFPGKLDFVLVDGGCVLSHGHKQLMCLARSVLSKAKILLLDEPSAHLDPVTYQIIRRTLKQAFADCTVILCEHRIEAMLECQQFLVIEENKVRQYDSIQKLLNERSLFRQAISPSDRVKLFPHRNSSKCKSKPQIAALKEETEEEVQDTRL

Data set [3] in a line: Volume of distribution at steady state in Sprague-Dawley rat at 2.49 mg/kg, iv. The data set is classed as ADME, organism-based. The following applies: in vivo, read-out: Vdss. The arrangement: dose 2.49 mg/kg, route intravenous. In a few lines: (§1)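 Animals (n = 3/group; male mouse, Sprague-Dawley rat, beagle dog, cynomolgus monkey) got a single iv dose in dimethyl isosorbide/ethanol/PEG400/D5W (10%/15%/35%/40%) at 1 mL/kg. Heparinized blood was drawn via an indwelling carotid cannula from predose to 48 h. Plasma was assayed by LC/MS/MS (LLOQ 1 ng/mL, linear 1–2500 ng/mL). Parameters came from noncompartmental analysis of mean profiles using measured doses.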

Data set [4] is described as follows: Clearance in Sprague-Dawley rat at 2.49 mg/kg, iv. The format is ADME, organism-based. Also on record: dose 2.49 mg/kg, route intravenous. Conditions: in vivo. In a few lines:
as §1

Data set [5] can be described thus: Half life in Sprague-Dawley rat at 2.49 mg/kg, iv. The format is ADME, organism-based. Also on record: dose 2.49 mg/kg, route intravenous. Conditions: in vivo. In a few lines: as §1
The nature of data set [6]: AUC (0 to infinity) in Sprague-Dawley rat at 2.49 mg/kg, iv. Also on record: time infinity, dose 2.49 mg/kg, route intravenous. The following applies: plasma. The format is ADME, organism-based. In a few lines:
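Male Sprague−Dawley rats, n = 3/group, single iv dose in dimethyl isosorbide/ethanol/PEG400/D5W (10%/15%/35%/40%) at 1 mL/kg. Carotid cannula blood at predose, 5, 15, 30, 45 min and 1, 2, 4, 6, 8, 12, 24, 36, 48 h. Plasma levels by LC/MS/MS (LLOQ 1 ng/mL, linear 1–2500 ng/mL). Noncompartmental analysis of mean profiles using measured doses.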

Sequence of Cystic fibrosis transmembrane conductance regulator (Homo sapiens), P13569 [F508del] (P13569 as listed by the source): as above

Take `O=C(Nc1cnc2ccccc2c1O)c1ccc2cc[nH]c2c1`: the Activity in data set [1] came to 8%. Turning to `O=C(Nc1ccc2c(c1)NCC2)c1c[nH]c2ccccc2c1=O`, the EC50 in data set [2] is 400 nM. On to `O=C(c1c[nH]c2ccccc2c1=O)N(Cc1ccccc1)Cc1ccccc1`, for which the EC50 in data set [2] stood at 2100 nM. For the molecule `O=C(Nc1ccc2nc[nH]c2c1)c1c[nH]c2ccccc2c1=O`, the Activity in data set [1] was 12%.

With `O=C(Nc1ccc2ccccc2c1)c1c[nH]c2ccccc2c1=O`, the EC50 in data set [2] was determined as 800 nM. For the molecule `CC(C)(C)c1cc2cc[nH]c2cc1NC(=O)c1c[nH]c2ccccc2c1=O`, in data set [2], the concentration for a half-maximal effect (EC50) came out at 11 nM. For the same molecule, the Vd in data set [3] worked out at 3.3 L/kg. This molecule displayed a clearance in data set [4] of 15.8 mL/min/kg. Moreover, the half-life in data set [5] was 2.9 h. The molecule further gave an AUC(0-inf) in data set [6] of 2640 ng·h/mL. As for `CC(C)(C)c1cc(C(F)(F)F)c(NC(=O)c2c[nH]c3ccccc3c2=O)cc1O`, the EC50 in data set [2] was 3 nM. For the molecule `Nc1cccc(NC(=O)c2c[nH]c3ccccc3c2=O)c1`, the EC50 in data set [2] was 6900 nM. The same measure, in the same setting: the same measure for `CC(C)c1ccc(NC(=O)c2c[nH]c3ccccc3c2=O)cc1`: 200 nM.

Turning to `O=C(Oc1ccc2cc[nH]c2c1)c1c[nH]c2ccccc2c1=O`, the Activity in data set [1] worked out at 19%. Still for that read-out and setting: next, `CC(C)(C)c1ccc(NC(=O)c2c[nH]c3ccccc3c2=O)cc1CN`: 20%; `O=c1c(CNc2ccc3cc[nH]c3c2)c[nH]c2ccccc12`: 1%. Take `CC(C)(C)c1ccc(NC(=O)c2c[nH]c3ccccc3c2=O)cc1`: in data set [2], the EC50 was 100 nM. Consider `CCc1ccccc1NC(=O)c1c[nH]c2ccccc2c1=O`, for which the EC50 in data set [2] is 200 nM. As for `O=C(c1ccc2ccccc2c1O)N(Cc1ccccc1)Cc1ccccc1`, the EC50 in data set [2] stood at 3500 nM. Turning to `O=C(Nc1ccccc1)c1c[nH]c2ccccc2c1=O`, in data set [2], the EC50 was 1300 nM. On the same count and under the same terms, next, `O=C(Nc1ccc2[nH]ccc2c1)c1c[nH]c2ccccc2c1=O`: 6100 nM.

Take `Cn1cc(C(=O)N(Cc2ccccc2)Cc2ccccc2)c(=O)c2ccccc21`: the Activity in data set [1] amounted to 37%. The same measure, in the same setting: the same measure for `O=C(c1cnccc1O)N(Cc1ccccc1)Cc1ccccc1`: 2%. `CCc1ccc(NC(=O)c2c[nH]c3ccccc3c2=O)cc1N`: the EC50 in data set [2] was determined as 1700 nM. For `O=C(Nc1ccc2cc[nH]c2n1)c1c[nH]c2ccccc2c1=O`, the Activity in data set [1] stood at 13%. As for `CC(C)(C)c1ccc(NC(=O)c2c[nH]c3ccccc3c2=O)cc1F`, the EC50 in data set [2] was found to be 100 nM. In the case of `O=C(c1cnc2ccccn2c1=O)N(Cc1ccccc1)Cc1ccccc1`, in data set [1], the Activity amounted to 10%. Regarding `N#CCc1ccccc1NC(=O)c1c[nH]c2ccccc2c1=O`, in data set [2], the EC50 was 8500 nM.
